Results on nine molecules are retold here after paper PMC10753549 (ACS Omega, 2023).

Data set [1] relates to brine shrimp (Artemia salina). The experiment in a line: Brine shrimp lethality bioassay.
The subject of another data set is Zika virus strain MR766. The data set can be described thus: Anti-ZIKV viral immunofluorescence assay in Vero cells. It counts as cell-based, Zika virus (MR766 Africa lineage). In short, it runs like this:
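Vero cells kept in DMEM with 10% FBS, 1% penicillin/streptomycin and 2 mM L-glutamine. They were pretreated with test compound at ten concentrations, then infected with MR766 virus stock grown in C6/36 mosquito cells (5 μL inoculum per well). After 24 h the cells were fixed in 4% paraformaldehyde and read by immunofluorescence. Mycophenolic acid was the positive control. EC50 came from 10-point dose–response curves in triplicate. CC50 was measured in uninfected Vero cells, and SI = CC50/EC50.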

Data set [2] can be described thus: Cytotoxicity assay on Vero cells. It counts as cell-based. Particulars: African green monkey, virus-uninfected Vero cells, CC50 (50% cytotoxic concentration), 10-point dose–response curves in triplicate. In short, it runs like this: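 Vero cells were grown in DMEM with 10% FBS, 1% penicillin/streptomycin and 2 mM L-glutamine. Virus-uninfected cells were exposed to test compound at ten concentrations. CC50 was calculated from the 10-point dose–response curves, run in triplicate.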

Another data set deals with ZIKV NS3 protease. Particulars: read-out: IC50 (viral protease); ref Pathak et al. (2020) [49]; cited from earlier work.
Another data set concerns ZIKV. Particulars: read-out: EC50 (anti-ZIKV); in vitro assays; ref Pathak et al. (2020) [49]; cited from earlier work.
The test system of the next data set is NS2B-NS3 protease. Particulars: NS2B-NS3 inhibitors; cited from earlier work.

Structures can show the parent of a compound that is named as a salt.

By CC50 is commonly meant the concentration that lowers cell viability or growth by half. The low end stands for greater toxicity to the cells, the high end for lower toxicity to the cells. What is called IC50 is the concentration needed to halve the response being measured.

With `CN1[C@@H]2CC[C@H]1C[C@@H](OC(=O)C(CO)c1ccccc1)C2` (stereo partly shown) [Atropine SO4, Atropine sulfate monohydrate], in data set [1] (after 24 h), the nauplii mortality result is “below 20%”.
As for `COc1ccc2cc3[n+](cc2c1OC)CCc1cc2c(cc1-3)OCO2` [Berberine chloride, berberine chloride], the nauplii mortality result in data set [1] (at 125 μg/mL, 24 h) is “all the nauplii were dead”. In data set [1] (brine shrimp nauplii, 24 h, probit analysis of 6-point dose (16–500 μg/mL)), the “LD50 (median lethal dose)” value is 27.0 µg/mL.
For `COc1c(C)c2c(c(O)c1C/C=C(\C)CCC(=O)O)C(=O)OC2` [MPA, mycophenolic acid], the “SI: Selectivity index (CC50/EC50)” value in the data set with Zika virus strain MR766 (ZIKV MR766 / Vero cells) is recorded as greater than 1063. The EC50 with Zika virus strain MR766 (Zika virus, Vero, 24 h, read-out: EC50 (median effective concentration)) came out at 0.94 µM. Also, the CC50 in data set [2] was greater than 1000 µM.
On to `C=C[C@@H]1C[C@]1(NC(=O)[C@@H]1C[C@@H](Oc2ncc(OC)c3ccc(Cl)cc23)CN1C(=O)[C@@H](NC(=O)OC(C)(C)C)C(C)(C)C)C(=O)NS(=O)(=O)C1CC1` [asunaprevir], for which the IC50 in the data set with ZIKV NS3 protease was 6 µM. Also, the EC50 in the data set on ZIKV was 4.7 µM.
Consider `CC(C)C[C@H]1C(=O)N2CCC[C@H]2[C@]2(O)O[C@](NC(=O)[C@@H]3C=C4c5cccc6[nH]c(Br)c(c56)C[C@H]4N(C)C3)(C(C)C)C(=O)N12` [bromocriptine], for which, in the data set on NS2B-NS3 protease, the IC50 is 21.6 µM.
Consider `CO[C@@H]1[C@@H](OC(N)=O)[C@@H](O)[C@H](Oc2ccc3c(O)c(NC(=O)c4ccc(O)c(CC=C(C)C)c4)c(=O)oc3c2C)OC1(C)C` [novobiocin], for which the IC50 in the data set with NS2B-NS3 protease is 14.2 µM.
Regarding `COc1ccc2c(O[C@@H]3C[C@H]4C(=O)N[C@]5(C(=O)NS(=O)(=O)C6CC6)C[C@H]5/C=C\CCCCN(C)C(=O)[C@@H]4C3)cc(-c3nc(C(C)C)cs3)nc2c1C` [simeprevir], the IC50 in the data set on ZIKV NS3 protease is 2.6 µM.
With `Oc1cccc(-c2c3nc(c(-c4cccc(O)c4)c4ccc([nH]4)c(-c4cccc(O)c4)c4nc(c(-c5cccc(O)c5)c5ccc2[nH]5)CC4)C=C3)c1` [temoporfin], the 50% inhibitory concentration (IC50) with NS2B-NS3 protease is 1.1 µM.
On to erythrosine B, for which the IC50 in the data set with NS2B-NS3 protease was 1.7 µM.
